Reference: the array DNA melting data of Ke et al. (doi:10.1101/2024.01.08.574731)

What was measured:
[1] = folding enthalpy; higher = less favourable; fluorescence melt of hairpins on a sequencing array, two-state fit; settings: sodium 0.088 M
Summary of the method: (§1)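 Melting temperature and folding enthalpy were derived from bootstrapped two-state fits. The fitted temperatures were raised by 9.35 °C to agree with UV melts, and four replicates were combined by inverse variance. The underlying data were Cy3 fluorescence images of library hairpins, with annealed Cy3 and quencher oligos, on a sequenced MiSeq flow cell in 50 mM Na-HEPES pH 8.0, 25 mM NaCl, taken in 2.5 °C steps up to 60 °C, normalised to pre-quench Cy3 and to control constructs.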

[2] = melting temperature; fluorescence melt of hairpins on a sequencing array, two-state fit, raised by 9.35 °C to match UV melts; settings: sodium 0.088 M
Summary of the method: as §1

GATCCGCGAAAGCGCATC (((.(((....))).)))
folding enthalpy [1]: -14.1 kcal/mol | Tm [2]: 36.5 °C

GCGATTGTTCGC ((((....))))
folding enthalpy [1]: -24.5 kcal/mol | Tm [2]: 51.6 °C

GCCCCAGGAAACCGAGGC (((.(.(....).).)))
folding enthalpy [1]: -16.3 kcal/mol | Tm [2]: 32.6 °C

GCGAATGGAAACGTTTGC ((.((.(....).)).))
folding enthalpy [1]: -30.7 kcal/mol | Tm [2]: 36 °C

GGTGTACGAAAGTAAACC (((.(((....))).)))
folding enthalpy [1]: -24.9 kcal/mol | Tm [2]: 48.6 °C

GCGTACCCACGC ((((....))))
folding enthalpy [1]: -21.2 kcal/mol | Tm [2]: 53.1 °C

GTCAGCGAAAGCTATGAC ((((((....)))..)))
folding enthalpy [1]: -20.6 kcal/mol | Tm [2]: 44.2 °C

ACCCAGAAATGGGT (((((....)))))
folding enthalpy [1]: -18.3 kcal/mol | Tm [2]: 47.9 °C

GGTTTCCGAAAGGAACC (((.(((....))))))
folding enthalpy [1]: -19.8 kcal/mol | Tm [2]: 51.8 °C

CGGCCGGAAACGGCCCG ((((((....))).)))
folding enthalpy [1]: -7.26 kcal/mol | Tm [2]: 58.5 °C

AGCTTGAAAAAGCT (((((....)))))
folding enthalpy [1]: -17.4 kcal/mol | Tm [2]: 47.9 °C

GATCTAGGCGTAGATC ((((((....))))))
folding enthalpy [1]: -32.4 kcal/mol | Tm [2]: 45.4 °C

GCAGTGCGAAAGCATGGC ((..(((....)))..))
folding enthalpy [1]: -19.2 kcal/mol | Tm [2]: 54 °C

GTACCTGGAAACAGGCAC ((.((((....)))).))
folding enthalpy [1]: -22.1 kcal/mol | Tm [2]: 42.5 °C

TGGATGAAAATCCA (((((....)))))
folding enthalpy [1]: -17.8 kcal/mol | Tm [2]: 46.1 °C

GCTGCCGAAAGGCTAGC ((((((....))).)))
folding enthalpy [1]: -16.7 kcal/mol | Tm [2]: 59.6 °C

GCTGCGCCGAAAGGCAGC (((..(((....))))))
folding enthalpy [1]: -11.5 kcal/mol | Tm [2]: 61.1 °C

GCGCCGGGAAACCGACGC (((.(((....))).)))
folding enthalpy [1]: -46.8 kcal/mol | Tm [2]: 60.9 °C

GTCGTGGGAAACTGCGAC ((((..(....)..))))
folding enthalpy [1]: -18.5 kcal/mol | Tm [2]: 46.9 °C

GCCGCAGGAAACCGCGGC (((((.(....).)))))
folding enthalpy [1]: -32.1 kcal/mol | Tm [2]: 67.8 °C

GATCGCCCCTGCGATC ((((((....))))))
folding enthalpy [1]: -33.6 kcal/mol | Tm [2]: 67.2 °C

GATCCGCTACGGATC ((((((...))))))
folding enthalpy [1]: -31.7 kcal/mol | Tm [2]: 57.2 °C

GTTCTGGGAAACTAGGAC ((.((.(....).)).))
folding enthalpy [1]: -9.14 kcal/mol | Tm [2]: 28.8 °C

GAGGGAGGAAACTCCCCC (.(((((....))))).)
folding enthalpy [1]: -10.5 kcal/mol | Tm [2]: 41.9 °C

GATCCTTAGGAGGATC ((((((....))))))
folding enthalpy [1]: -39.2 kcal/mol | Tm [2]: 51 °C

GTGAAACGAAAGTTGCAC (((.(((....))).)))
folding enthalpy [1]: -31.2 kcal/mol | Tm [2]: 51.6 °C

GGTAGCGAAAGCTAAACC ((((((....)))..)))
folding enthalpy [1]: -15 kcal/mol | Tm [2]: 42.8 °C

GCAAAGCGAAAGCTCAGC ((..(((....)))..))
folding enthalpy [1]: -10.8 kcal/mol | Tm [2]: 33.6 °C

GTAGTGGAAACACTAC ((((((....))))))
folding enthalpy [1]: -45.9 kcal/mol | Tm [2]: 53.4 °C

GCGTGAGGAAACCCACGC (((((.(....).)))))
folding enthalpy [1]: -42.2 kcal/mol | Tm [2]: 57.7 °C

GAGCCCGAAAGGGTGCTC ((((((....)))..)))
folding enthalpy [1]: -18.6 kcal/mol | Tm [2]: 52.1 °C

CGTCAACGGAAACGTACG (((..(((....))))))
folding enthalpy [1]: -11.4 kcal/mol | Tm [2]: 35.6 °C

GATCATCCGAATGATC ((((((....))))))
folding enthalpy [1]: -30.3 kcal/mol | Tm [2]: 47.2 °C

CGAACGGAAACGTGTCG ((((((....))).)))
folding enthalpy [1]: -23.1 kcal/mol | Tm [2]: 38.5 °C

GAAGACCGAAAGGTTTC (((.(((....))))))
folding enthalpy [1]: -13.9 kcal/mol | Tm [2]: 37 °C

GATCTCAGGCGAGATC ((((((....))))))
folding enthalpy [1]: -27.7 kcal/mol | Tm [2]: 51.5 °C

GCACTTCCGAAAGGATGC (((..(((....))))))
folding enthalpy [1]: -17.7 kcal/mol | Tm [2]: 37.9 °C

GATGACGGAAACGTCATC (((((((....)))))))
folding enthalpy [1]: -37.1 kcal/mol | Tm [2]: 67.5 °C

GTGTTCGGAAACGAGCAC (((.(((....))).)))
folding enthalpy [1]: -40.4 kcal/mol | Tm [2]: 53.8 °C

GCTTTCCGAAAGGACAGC (((.(((....))).)))
folding enthalpy [1]: -35.7 kcal/mol | Tm [2]: 49.9 °C

GGGAACGAAAGTTACCC ((((((....))).)))
folding enthalpy [1]: -30 kcal/mol | Tm [2]: 53.8 °C

GCTGCGCGAAAGCAGAGC (((..((....))..)))
folding enthalpy [1]: -16.1 kcal/mol | Tm [2]: 47.7 °C

GAGAGTGGAAACGTTCTC ((((..(....)..))))
folding enthalpy [1]: -14.4 kcal/mol | Tm [2]: 33.9 °C

GATCAGCCGACTGATC ((((((....))))))
folding enthalpy [1]: -35.5 kcal/mol | Tm [2]: 49.6 °C

GCAAACCGAAAGGTCTGC (((.(((....))).)))
folding enthalpy [1]: -29.8 kcal/mol | Tm [2]: 49.8 °C

GTGAGGGGAAACCCTTAC ((.((((....)))).))
folding enthalpy [1]: -26.7 kcal/mol | Tm [2]: 44.5 °C

GATCTGACAGCAGATC ((((((....))))))
folding enthalpy [1]: -28.6 kcal/mol | Tm [2]: 44.7 °C

GTTGAAGAAATTCAAC ((((((....))))))
folding enthalpy [1]: -27.1 kcal/mol | Tm [2]: 45.8 °C

GAGTCAGGAAACTGACCC (.(((((....))))).)
folding enthalpy [1]: -13.4 kcal/mol | Tm [2]: 40.5 °C

GATCACCATAGTGATC ((((((....))))))
folding enthalpy [1]: -42.2 kcal/mol | Tm [2]: 58.5 °C

ATCCGGAAACGGAT (((((....)))))
folding enthalpy [1]: -20.7 kcal/mol | Tm [2]: 52.8 °C

GTAGCCGAAAGGCCGTAC ((((((....)))..)))
folding enthalpy [1]: -7.15 kcal/mol | Tm [2]: 26.7 °C

GATCCTAGGCAGGATC ((((((....))))))
folding enthalpy [1]: -35.4 kcal/mol | Tm [2]: 53.3 °C

GCATCCGAAAGGAGTTGC ((((((....)))..)))
folding enthalpy [1]: -15.4 kcal/mol | Tm [2]: 37.9 °C

GCGACTCGAAAGAGACGC (((.(((....))).)))
folding enthalpy [1]: -48.5 kcal/mol | Tm [2]: 62.3 °C

GATCGTTGGAACGATC ((((((....))))))
folding enthalpy [1]: -42.4 kcal/mol | Tm [2]: 54.4 °C

GATCAGTTACTGATC ((((((...))))))
folding enthalpy [1]: -41.7 kcal/mol | Tm [2]: 51.4 °C

GATCTGAGCACAGATC ((((((....))))))
folding enthalpy [1]: -29 kcal/mol | Tm [2]: 49.5 °C

GATCAAAAAGTTGATC ((((((....))))))
folding enthalpy [1]: -14.1 kcal/mol | Tm [2]: 33 °C

GTAATAGGAAACTATTAC (((((((....)))))))
folding enthalpy [1]: -37.2 kcal/mol | Tm [2]: 45.5 °C

GCAACGCGAAAGCCGTGC (((..((....))..)))
folding enthalpy [1]: -14.8 kcal/mol | Tm [2]: 49 °C

GGCCGGCGAAAGCCTGCC (((.(((....))).)))
folding enthalpy [1]: -29.7 kcal/mol | Tm [2]: 65.2 °C

GCCATTCGAAAGAAGGGC (((.(((....))).)))
folding enthalpy [1]: -41 kcal/mol | Tm [2]: 59.4 °C

GAATACGGAAACGCATTC ((((.((....)).))))
folding enthalpy [1]: -29.8 kcal/mol | Tm [2]: 36.8 °C

GATCCTTGGAAGGATC ((((((....))))))
folding enthalpy [1]: -32.1 kcal/mol | Tm [2]: 52.2 °C

GGATCAGAAATGATCC ((((((....))))))
folding enthalpy [1]: -36 kcal/mol | Tm [2]: 55.3 °C

GGCCGAGCGAAAGCTGCC (((..(((....))))))
folding enthalpy [1]: -21.4 kcal/mol | Tm [2]: 50.7 °C

GGGAACGAAAGTTATCCC ((((((....)))..)))
folding enthalpy [1]: -23.3 kcal/mol | Tm [2]: 36.6 °C

GCGTACGGAAACGTACAC (.(((((....))))).)
folding enthalpy [1]: -15.1 kcal/mol | Tm [2]: 42.8 °C

GGGCCCGGAAACAGGCCC (((((.(....).)))))
folding enthalpy [1]: -34.2 kcal/mol | Tm [2]: 59.1 °C
